These results are taken from ChEMBL document CHEMBL3856209, “Novel pyrazolopyridine derivatives as potential angiogenesis inhibitors: Synthesis, biological evaluation and transcriptome-based mechanistic analysis” (Eur J Med Chem, 2016).

Active and inactive are the calls of the source. The calls are words filed in the database; no cut-off is given here.

What is called IC50 is the concentration that gives 50% inhibition.

Series [1] relates to HUVEC. Description: Effect on RNU1-3 gene expression in serum-starved HUVEC after 24 hrs by microarray analysis relative to control. The format is functional, Homo sapiens. Put shortly: (§1)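 Serum-starved confluent HUVEC (pooled from 3–5 donors, passage ≤4) were treated with 2 μM compound or vehicle in 2.5% FBS for 6 h or 24 h, and total RNA was isolated. Hybridization was on Illumina Human-HT12. Data were processed with bgAdjust, vst and rsn normalization. Changes versus DMSO were called by moderated paired t-test at p < 0.05 and |log2 fold change| > 0.5.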

The subject of another series is Mus musculus. Description: Toxicity in C57BL/6 mouse allografted with mouse LLC cells assessed as effect on vital organs at 0.05 to 0.2 mg/kg, ip administered thrice a week for 2 weeks starting 24 hrs before tumor implantation by haematoxylin-eosin staining-based microscopic analysis. In kind it is organism-based. The note with it: in vivo. Put shortly:
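Male C57BL/6 mice, 6–8 weeks old, in groups of 5–6, received 5×10^5 LLC cells sc in the right flank. Compound (0.05–0.2 mg/kg) or DMSO vehicle was given ip thrice weekly for 2 weeks, starting 24 h before implantation. Mice were weighed and examined clinically every other day. At end-point, kidney, lung, spleen, liver and heart sections were H&E-stained and examined microscopically.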

For series [2], the system named is HUVEC. Kind of series: Effect on RNU1-3 gene expression in serum-starved HUVEC after 6 hrs by microarray analysis relative to control. The format is functional, Homo sapiens. Put shortly:
as §1

For series [3], the system named is HUVEC. Description: Effect on GNG12 gene expression in serum-starved HUVEC after 24 hrs by microarray analysis relative to control. The format is functional, Homo sapiens. Put shortly:
(§2)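 Confluent, serum-starved HUVEC (pooled from 3–5 donors, passage ≤4) treated with 2 μM compound or vehicle with 2.5% FBS for 6 h or 24 h. Total RNA hybridized to Illumina Human-HT12 arrays. Data were background-corrected, vst-transformed and rsn-normalized. Hits called by moderated paired t-test versus DMSO-treated cells, p < 0.05 and log2 fold change >|0.5|.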

The test system of series [4] is HUVEC. Kind of series: Effect on KIF20A gene expression in serum-starved HUVEC after 24 hrs by microarray analysis relative to control. The format is functional, Homo sapiens. Put shortly: as §2
Series [5] has as its system HUVEC. Kind of series: Antiangiogenic activity in HUVEC assessed as inhibition of VEGF-165-induced tube formation at 0.2 to 2 uM after 24 hrs by matrigel assay. In kind it is functional, cell-based. The following applies: Homo sapiens. Put shortly:
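HUVEC seeded at 2×10^4 cells/well on growth factor-reduced Matrigel after pre-starvation, then given compound or vehicle (up to 0.1% v/v DMSO), with or without VEGF-165, for 24 h. Fixed in ice-cold ethanol and stained with haematoxylin-eosin. Tube-like structures counted in at least 5 fields/well and expressed as % of vehicle control; replicates from two independent experiments.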

A short description of series [6]: Antiproliferative activity against human EAhy926 cells assessed as decrease in cell viability after 24 to 48 hrs in presence of 2.5% fetal bovine serum by MTT assay. The following applies: EA.hy 926. In kind it is functional, cell-based. Put shortly:
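EA.hy926 in DMEM with 2.5% FBS exposed 48 h to serial 1:2 compound dilutions spanning 0.125–50 μM. Viable cells measured by MTT (0.5 mg/mL, 4 h, A595/630 nm). IC50 (mean ± SEM) fitted by non-linear regression from eight or more points.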
(Tetrazolium dyes change colour on reduction, which living cells bring about.)

Series [7] concerns Lewis lung carcinoma. Description: Antiangiogenic activity in mouse LLC cells allografted in C57BL/6 mouse assessed as decrease of microvessel density in tumor at 0.2 mg/kg, ip administered thrice a week for 2 weeks starting 24 hrs before tumor implantation measured post last dose by IHC analysis. The format is functional, organism-based. Put shortly:
(§3)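 Male 6–8 week C57BL/6 mice (groups of 5–6) inoculated sc in the right flank with 5×10^5 LLC cells. Compound (0.2 mg/kg) or DMSO vehicle given ip thrice weekly for 2 weeks, starting 24 h before implantation. Tumors measured by caliper every other day. At end-point, anti-CD31 IHC (1:100) of tumor sections, with immunoreactive cells counted in six high-power fields.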

Series [8] has as its system HUVEC. Kind of series: Antimigratory activity in HUVEC at 0.2 to 2 uM after 6 hrs in presence of 5% fetal bovine serum by transwell assay. The format is functional, cell-based. The following applies: Homo sapiens. Put shortly:
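Serum-starved confluent HUVEC pre-treated overnight with compound or vehicle in 5% FBS medium. Then placed in the upper chamber of 8 µm-pore Transwells (6×10^4 cells/well) and allowed to migrate 6 h toward 5% FBS or starvation medium. Migrated cells fixed, H&E stained, and counted in five fields/well; expressed as % of control; replicates from two independent experiments.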

The nature of series [9]: Effect on total VEGFR2 levels in VEGF-165-induced serum-starved HUVEC at 2 uM preincubated for 2 hrs followed by VEGF-165 induction measured after 5 mins by Western blot analysis. The format is cell-based. The following applies: human. Put shortly:
(§4)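 Serum-starved HUVEC were given 2 µM compound or vehicle for 2 h, then VEGF-165 (50 ng/mL) or PBS for 5 min. Lysates with equal protein were run on SDS-PAGE and immunoblotted for phospho-VEGFR2 (Tyr951, 996, 1056, 1175), p-AKT Ser473, p-ERK1/2 and the total proteins. Detection was by ECL with densitometry. Phospho signals were normalized to total protein, n = 3.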
For orientation: A western blot detects proteins with antibodies after separation by electrophoresis.

The target in series [10] is Vascular endothelial growth factor receptor 2 (Homo sapiens) (UniProt P35968). Description: Inhibition of VEGF-165-induced VEGFR2 autophosphorylation in serum-starved HUVEC assessed as decrease in ERK1/2 phosphorylation at 2 uM preincubated for 2 hrs followed by VEGF-165 induction measured after 5 mins by Western blot analysis. In kind it is cell-based. Put shortly:
as §4

For series [11] the target is unchanged. Description: Inhibition of VEGF-165-induced VEGFR2 autophosphorylation at Tyr1175 in serum-starved HUVEC at 2 uM preincubated for 2 hrs followed by VEGF-165 induction measured after 5 mins by Western blot analysis. The format is cell-based. Put shortly: as §4
Series [12] concerns HUVEC. Description: Effect on KIF20A gene expression in serum-starved HUVEC after 6 hrs by microarray analysis relative to control. In kind it is functional, Homo sapiens. Put shortly:
as §2

The next series has as its system EA.hy 926. Description: Antiproliferative activity against human EAhy926 cells assessed as decrease in cell viability at 0.2 to 2 uM after 24 to 48 hrs in presence of 2.5% fetal bovine serum by MTT assay. The format is functional, cell-based. Put shortly:
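EA.hy926 seeded at 4×10^3/well, adhered 24 h, and starved 4 h in 0.25% BSA medium. Then treated with compound or 0.1% v/v DMSO in medium with 2.5% FBS for 48 h. MTT 0.5 mg/mL for 4 h, A595 with 630 nm correction, cell number from a standard curve. Expressed as % of DMSO control; replicates from two independent experiments.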

In series [13] the test system is HUVEC. Kind of series: Effect on RNA28S5 gene expression in serum-starved HUVEC after 6 hrs by microarray analysis relative to control. In kind it is functional, Homo sapiens. Put shortly:
as §1

Series [14] deals with Vascular endothelial growth factor receptor 2 (Homo sapiens) (UniProt P35968). Kind of series: Inhibition of VEGF-165-induced VEGFR2 autophosphorylation in serum-starved HUVEC assessed as decrease in AKT phosphorylation at 2 uM preincubated for 2 hrs followed by VEGF-165 induction measured after 5 mins by Western blot analysis. In kind it is cell-based. Put shortly: as §4

Series [15] relates to Lewis lung carcinoma. Description: Antitumor activity against mouse LLC cells allografted in C57BL/6 mouse assessed as tumor growth inhibition at 0.2 mg/kg, ip administered thrice a week for 2 weeks starting 24 hrs before tumor implantation measured every other day of compound dosing by electronic caliper-based method. In kind it is functional, organism-based. Put shortly:
as §3

Vascular endothelial growth factor receptor 2 (Homo sapiens), sequence (P35968 whole entry): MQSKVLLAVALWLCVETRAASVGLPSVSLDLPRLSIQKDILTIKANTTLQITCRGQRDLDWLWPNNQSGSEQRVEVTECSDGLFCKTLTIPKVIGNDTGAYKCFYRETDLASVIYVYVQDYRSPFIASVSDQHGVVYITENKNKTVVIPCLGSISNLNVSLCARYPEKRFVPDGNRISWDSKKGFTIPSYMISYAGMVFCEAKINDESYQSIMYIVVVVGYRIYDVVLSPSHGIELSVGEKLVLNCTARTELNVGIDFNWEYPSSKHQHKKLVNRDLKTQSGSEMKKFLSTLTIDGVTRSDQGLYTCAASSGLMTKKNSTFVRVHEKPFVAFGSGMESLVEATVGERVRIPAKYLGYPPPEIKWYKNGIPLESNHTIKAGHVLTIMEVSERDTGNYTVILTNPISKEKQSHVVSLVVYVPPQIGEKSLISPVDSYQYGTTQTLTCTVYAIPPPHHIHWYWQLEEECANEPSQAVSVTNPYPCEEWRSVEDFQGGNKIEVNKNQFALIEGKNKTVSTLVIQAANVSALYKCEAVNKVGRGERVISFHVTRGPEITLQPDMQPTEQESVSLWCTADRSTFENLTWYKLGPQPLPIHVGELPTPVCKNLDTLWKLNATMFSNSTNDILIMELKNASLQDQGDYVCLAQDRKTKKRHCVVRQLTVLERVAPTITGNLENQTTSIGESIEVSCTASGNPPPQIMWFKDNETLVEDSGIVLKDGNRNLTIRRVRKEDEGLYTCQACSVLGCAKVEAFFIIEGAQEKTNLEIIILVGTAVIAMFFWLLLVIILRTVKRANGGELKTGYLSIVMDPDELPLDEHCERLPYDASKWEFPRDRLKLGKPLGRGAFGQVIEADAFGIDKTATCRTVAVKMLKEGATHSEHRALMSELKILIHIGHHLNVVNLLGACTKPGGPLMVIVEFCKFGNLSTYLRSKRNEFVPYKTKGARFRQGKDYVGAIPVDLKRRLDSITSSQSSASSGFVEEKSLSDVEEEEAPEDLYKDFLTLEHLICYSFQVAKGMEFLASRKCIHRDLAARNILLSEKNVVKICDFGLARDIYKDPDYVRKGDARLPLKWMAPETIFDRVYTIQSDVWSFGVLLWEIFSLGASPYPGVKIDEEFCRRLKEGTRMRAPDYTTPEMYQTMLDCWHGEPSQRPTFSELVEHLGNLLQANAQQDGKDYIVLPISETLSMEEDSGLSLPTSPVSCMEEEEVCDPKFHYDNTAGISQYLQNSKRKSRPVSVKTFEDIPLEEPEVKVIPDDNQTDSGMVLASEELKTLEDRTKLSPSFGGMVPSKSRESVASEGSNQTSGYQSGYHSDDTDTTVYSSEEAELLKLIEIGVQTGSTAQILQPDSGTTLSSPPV

As to `COc1ccc(Cn2nc(-c3ccccc3)c3cc(Nc4ccc(N5CCN(C)CC5)cc4)nc(N4CCNCC4)c32)cc1`, the log2FC is listed as 0.1133 in the series with HUVEC [1]; -0.5169 in the series with HUVEC [2]; 0.1458 in the series with HUVEC [3]; -0.5596 in the series on HUVEC [4]; -0.0473 in the series with HUVEC [12]; -0.6261 in the series on HUVEC [13]. Besides, the Activity entry (in the series on Mus musculus; in series [9]) was “Non-Toxic” throughout. The inhibition result (in the series on HUVEC [5]; in series [10]; in [11]; in series [14]) was “Active” in each case. Also, the IC50 in series [6] is 12 µM. The outcome in the series on Lewis lung carcinoma [7], in the series with HUVEC [8] and in the series on EA.hy 926 was Active. Moreover, the TGI entry in the series with Lewis lung carcinoma [15] is “Active”.

For the compound `COc1ccc(Cn2nc(-c3ccccc3)c3cc(Nc4ccc(N5CCN(C)CC5)cc4)nc(N4CCN(C)CC4)c32)cc1`, the log2FC was 0.1009 with HUVEC [1]; -0.5806 in the series with HUVEC [2]; 0.1566 in the series with HUVEC [3]; -0.9386 with HUVEC [4]; -0.1216 with HUVEC [12]; -1.164 in the series with HUVEC [13]. Moreover, the Activity entry (in the series on Mus musculus; in series [9]) was “Non-Toxic” each time. Besides, the inhibition result (in the series with HUVEC [5]; in series [10]; in [11]; in [14]) was “Active” throughout. Further, the IC50 in [6] came to 7.2 µM. The outcome in the series with Lewis lung carcinoma [7], with HUVEC [8] and with EA.hy 926 was Active. Besides, the TGI result in the series on Lewis lung carcinoma [15] was “Active”.

For the compound `COc1ccc(Cn2nc(-c3ccccc3)c3cc(Cl)nc(N4CCNCC4)c32)cc1`, the log2FC in the series on HUVEC [1] is -0.1906; with HUVEC [2], -0.5393; with HUVEC [3], 0.2465; in the series with HUVEC [4], -0.5549; with HUVEC [12], -0.1005; in the series on HUVEC [13], -0.7662. Besides, the Activity entry (in the series with Mus musculus; in series [9]) was “Non-Toxic” throughout. Further, the inhibition entry (with HUVEC [5]; in series [10]; in series [11]; in series [14]) was “Active” throughout. Moreover, in series [6], the 50% inhibitory concentration (IC50) is 4.3 µM. The outcome in the series on Lewis lung carcinoma [7], with HUVEC [8] and with EA.hy 926 was Active. For the same compound, the TGI result with Lewis lung carcinoma [15] was “Active”.
